# Reference: ChEMBL document CHEMBL5058577, “EUbOPEN Chemogenomics Library 2 (Multiplex)” (2022)
# Tested on: U2OS
# Assay: Multiplex assay against U2OS
# Format: toxicity, cell-based
# Details: human
# Summary of the method: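 Values for tubulin, mitochondrial-mass and membrane-permeability phenotypes are per cents of cells with healthy nuclei. These cells were identified by CellPathfinder machine-learning gating of live cells that had been stained at seeding with Hoechst33342, BioTracker Green Microtubule Cytoskeleton Dye, MitoTracker Red and Annexin V Alexa Fluor 680 and imaged on a CQ1 microscope at 37°C and 5% CO2 after compound addition. The gating first set Hoechst high-intensity objects apart from normal cells, then split normal cells into healthy, pyknosed or fragmented nuclei, and pyknosed cells into mitotic or apoptotic.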
# [1] = 12 h, 1 µM, compound concentration 1 uM, replicate 1
# [2] = 12 h, 1 µM, compound concentration 1 uM, replicate 2
# [3] = 12 h, 10 µM, compound concentration 10 uM, replicate 1
# [4] = 12 h, 10 µM, compound concentration 10 uM, replicate 2
# [5] = 24 h, 1 µM, compound concentration 1 uM, replicate 1
# [6] = 24 h, 1 µM, compound concentration 1 uM, replicate 2
# [7] = 24 h, 10 µM, compound concentration 10 uM, replicate 1
# [8] = 24 h, 10 µM, compound concentration 10 uM, replicate 2
# [9] = 48 h, 1 µM, compound concentration 1 uM, replicate 1
# [10] = 48 h, 1 µM, compound concentration 1 uM, replicate 2
# [11] = 48 h, 10 µM, compound concentration 10 uM, replicate 1
# [12] = 48 h, 10 µM, compound concentration 10 uM, replicate 2
compound,measurement,setting,value
CN1CCN2c3ncccc3Cc3ccccc3C2C1 (stereo not drawn) [MIRTAZAPINE],Population Apoptotic (%),[1],82%
same,Population Fragmented Nuclei (%),[1],21%
same,Population Healthy Nuclei (%),[1],67%
same,Population Hoechst High Intensity Objects (%),[1],1%
same,Population Membrane Permeable-Phenotype (%),[1],3%
same,Population Mitochondria Different-Phenotype (%),[1],1%
same,Population Mitotic Cells (%),[1],17%
same,Population Normal (%),[1],99%
same,Population Pyknosed Nuclei (%),[1],11%
same,Population Tubulin-Different-Phenotype (%),[1],2%
same,Total Cell Count,[1],301
same,Population Apoptotic (%),[2],100%
same,Population Healthy Nuclei (%),[2],72%
same,Population Membrane Permeable-Phenotype (%),[2],5%
same,Population Mitochondria Different-Phenotype (%),[2],6%
same,Population Mitotic Cells (%),[2],0%
same,Population Normal (%),[2],98%
same,Population Pyknosed Nuclei (%),[2],6%
same,Population Tubulin-Different-Phenotype (%),[2],3%
same,Total Cell Count,[2],81
same,Population Apoptotic (%),[3],73%
same,Population Fragmented Nuclei (%),[3],19%
same,Population Healthy Nuclei (%),[3],71%
same,Population Hoechst High Intensity Objects (%),[3],3%
same,Population Membrane Permeable-Phenotype (%),[3],6%
same,Population Mitochondria Different-Phenotype (%),[3],5%
same,Population Mitotic Cells (%),[3],26%
same,Population Normal (%),[3],96%
same,Population Pyknosed Nuclei (%),[3],8%
same,Population Tubulin-Different-Phenotype (%),[3],6%
same,Total Cell Count,[3],266
same,Population Apoptotic (%),[4],66%
same,Population Fragmented Nuclei (%),[4],13%
same,Population Healthy Nuclei (%),[4],82%
same,Population Membrane Permeable-Phenotype (%),[4],3%
same,Population Mitochondria Different-Phenotype (%),[4],4%
same,Population Mitotic Cells (%),[4],33%
same,Population Pyknosed Nuclei (%),[4],3%
same,Population Tubulin-Different-Phenotype (%),[4],0%
same,Total Cell Count,[4],83
same,Population Apoptotic (%),[5],85%
same,Population Fragmented Nuclei (%),[5],15%
same,Population Healthy Nuclei (%),[5],76%
same,Population Hoechst High Intensity Objects (%),[5],2%
same,Population Membrane Permeable-Phenotype (%),[5],5%
same,Population Mitochondria Different-Phenotype (%),[5],3%
same,Population Mitotic Cells (%),[5],14%
same,Population Normal (%),[5],97%
same,Population Pyknosed Nuclei (%),[5],8%
same,Population Tubulin-Different-Phenotype (%),[5],2%
same,Total Cell Count,[5],340
same,Population Apoptotic (%),[6],100%
same,Population Fragmented Nuclei (%),[6],26%
same,Population Healthy Nuclei (%),[6],63%
same,Population Hoechst High Intensity Objects (%),[6],3%
same,Population Membrane Permeable-Phenotype (%),[6],3%
same,Population Mitotic Cells (%),[6],0%
same,Population Normal (%),[6],96%
same,Population Pyknosed Nuclei (%),[6],10%
same,Population Tubulin-Different-Phenotype (%),[6],4%
same,Total Cell Count,[6],99
same,Population Apoptotic (%),[7],89%
same,Population Fragmented Nuclei (%),[7],18%
same,Population Healthy Nuclei (%),[7],71%
same,Population Hoechst High Intensity Objects (%),[7],2%
same,Population Membrane Permeable-Phenotype (%),[7],4%
same,Population Mitochondria Different-Phenotype (%),[7],2%
same,Population Mitotic Cells (%),[7],10%
same,Population Normal (%),[7],97%
same,Population Pyknosed Nuclei (%),[7],9%
same,Population Tubulin-Different-Phenotype (%),[7],0%
same,Total Cell Count,[7],314
same,Population Apoptotic (%),[8],83%
same,Population Fragmented Nuclei (%),[8],9%
same,Population Healthy Nuclei (%),[8],85%
same,Population Hoechst High Intensity Objects (%),[8],0%
same,Population Membrane Permeable-Phenotype (%),[8],5%
same,Population Mitotic Cells (%),[8],16%
same,Population Normal (%),[8],99%
same,Population Pyknosed Nuclei (%),[8],5%
same,Population Tubulin-Different-Phenotype (%),[8],5%
same,Total Cell Count,[8],108
same,Population Apoptotic (%),[9],83%
same,Population Fragmented Nuclei (%),[9],12%
same,Population Healthy Nuclei (%),[9],76%
same,Population Hoechst High Intensity Objects (%),[9],2%
same,Population Membrane Permeable-Phenotype (%),[9],4%
same,Population Mitochondria Different-Phenotype (%),[9],2%
same,Population Mitotic Cells (%),[9],16%
same,Population Normal (%),[9],97%
same,Population Pyknosed Nuclei (%),[9],10%
same,Population Tubulin-Different-Phenotype (%),[9],3%
same,Total Cell Count,[9],479
same,Population Apoptotic (%),[10],92%
same,Population Fragmented Nuclei (%),[10],20%
same,Population Healthy Nuclei (%),[10],68%
same,Population Hoechst High Intensity Objects (%),[10],4%
same,Population Membrane Permeable-Phenotype (%),[10],8%
same,Population Mitochondria Different-Phenotype (%),[10],4%
same,Population Mitotic Cells (%),[10],7%
same,Population Normal (%),[10],95%
same,Population Pyknosed Nuclei (%),[10],11%
same,Population Tubulin-Different-Phenotype (%),[10],1%
same,Total Cell Count,[10],132
same,Population Apoptotic (%),[11],95%
same,Population Fragmented Nuclei (%),[11],15%
same,Population Healthy Nuclei (%),[11],75%
same,Population Hoechst High Intensity Objects (%),[11],2%
same,Population Membrane Permeable-Phenotype (%),[11],7%
same,Population Mitochondria Different-Phenotype (%),[11],4%
same,Population Mitotic Cells (%),[11],5%
same,Population Normal (%),[11],97%
same,Population Pyknosed Nuclei (%),[11],9%
same,Population Tubulin-Different-Phenotype (%),[11],5%
same,Total Cell Count,[11],435
same,Population Apoptotic (%),[12],100%
same,Population Fragmented Nuclei (%),[12],12%
same,Population Healthy Nuclei (%),[12],78%
same,Population Membrane Permeable-Phenotype (%),[12],3%
same,Population Mitochondria Different-Phenotype (%),[12],3%
same,Population Mitotic Cells (%),[12],0%
same,Population Tubulin-Different-Phenotype (%),[12],3%
same,Total Cell Count,[12],170
